Screening results (PubChem BioAssay)
Rows were chosen to be rich in hits. Some 2.2% of all compounds tested hit in one or more screens of this group.
DENV2 CPE = inhibitors of DENV2 cytopathic effect, primary screen, cell-based, plate reader, single concentration; DENV2-infected cells, cytopathic effect rescue; CPE inhibition, % at 9.99 µM; actives 1.7% (n = 350,000); in the data active = CPE inhibition above about 20%, passing the limit was not always enough; inconclusive = no clear call, values can overlap the other calls; tested in BHK-21 cells
C2C12 statin = suppressors of statin myotoxicity in C2C12 myotubes, primary screen, cell-based, single point, plate reader. actives 0.78% (n = 330,000). C2C12 myotubes + simvastatin, ATP luminescence, 48 h; scaled: DMSO 0, geranylgeraniol control 100. rescue of ATP level, % at 7.49 µM;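 active = mean ATP rescue above about 67%, or every replicate alone reaching that limit, limit read from the data, passing the limit was not always enough; inconclusive = no clear call, values can overlap the other calls; inactive = mean under the limit and some replicate under it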;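 note: myotubes were challenged with 10 µM simvastatin during compound exposure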
E-sel inducer = E-selectin induction in HUVECs, primary screen, imaging, HUVEC, immunofluorescence imaging, single point; normalized: neutral wells 0, TNF-alpha wells 100; activation, % at 7.58 µM; actives 0.37% (n = 260,000); AID 686992, 2013;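 active = mean E-selectin-positive cell signal at least 10% of the positive control, reached in at least 60% of replicates, without over 20% cell loss; inconclusive = no rule given, readout overlaps actives, possibly toxicity-flagged; inactive = the rest, including those meeting only one limit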
Target sequence (P16581 whole entry, looked up): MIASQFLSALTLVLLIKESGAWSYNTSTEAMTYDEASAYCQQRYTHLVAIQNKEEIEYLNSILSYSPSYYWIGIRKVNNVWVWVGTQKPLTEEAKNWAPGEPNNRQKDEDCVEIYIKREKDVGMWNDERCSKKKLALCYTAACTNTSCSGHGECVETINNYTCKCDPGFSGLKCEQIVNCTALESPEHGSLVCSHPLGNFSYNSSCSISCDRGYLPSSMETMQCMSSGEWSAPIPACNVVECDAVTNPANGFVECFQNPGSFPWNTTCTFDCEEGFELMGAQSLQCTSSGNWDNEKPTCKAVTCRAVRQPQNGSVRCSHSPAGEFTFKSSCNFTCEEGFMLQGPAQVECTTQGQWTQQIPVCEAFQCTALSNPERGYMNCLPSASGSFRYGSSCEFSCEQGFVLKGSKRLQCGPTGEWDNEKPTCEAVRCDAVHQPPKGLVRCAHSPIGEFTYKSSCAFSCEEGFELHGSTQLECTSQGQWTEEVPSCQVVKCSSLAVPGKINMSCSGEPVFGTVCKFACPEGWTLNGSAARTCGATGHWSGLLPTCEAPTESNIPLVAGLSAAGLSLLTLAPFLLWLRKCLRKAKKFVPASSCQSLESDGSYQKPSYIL
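Test system: HUVEC | Signal: Immunofluorescence imaging | Read-out: Percent E-selectin-positive cells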
Each line names hits and unclear results; the compound was inactive in the other large screens.

C[C@@H]1CN([C@H](C)CO)C(=O)c2cc(NC(=O)Cc3cn(C)c4ccccc34)ccc2O[C@@H]1CN(C)CC1CCCCC1	none
C/C=C/c1cnc2c(c1)C(=O)N([C@H](C)CO)C[C@@H](C)[C@@H](CN(C)C(=O)Cc1ccccn1)O2	none
COc1ccc(CC(=O)Nc2ccc(/C(C)=N/NC(=O)c3ccc(OC)cc3OC)cc2)cc1	none
CCOc1ccc(/C=N/O)cc1	none (no result: DENV2 CPE)
C[C@H]1CCCCO[C@H](CN(C)C(=O)Nc2ccc3c(c2)OCO3)[C@@H](C)CN([C@@H](C)CO)C(=O)c2cc(NS(=O)(=O)c3ccc(Cl)cc3)ccc2O1	DENV2 CPE 52 (no result: C2C12 statin)
C[C@@H]1CN([C@@H](C)CO)C(=O)c2cc(NC(=O)Cn3cnnn3)ccc2O[C@H]1CN(C)S(=O)(=O)c1ccccc1	none
C[C@@H]1CCCCO[C@@H](CN(C)C(=O)CCCN(C)C)[C@H](C)CN([C@@H](C)CO)C(=O)c2cc(NS(=O)(=O)c3ccc(Cl)cc3)ccc2O1	none (no result: C2C12 statin)
CCc1cc2c(=O)[nH]c(COC)nc2s1	DENV2 CPE 46 (no result: C2C12 statin, E-sel inducer)
CCCNC(=O)C[C@H]1CC[C@@H]2[C@H](COC[C@@H](O)CN2C(=O)C2CCOCC2)O1	DENV2 CPE inconclusive
O=C(O)CCSCCC(=O)O	C2C12 statin 90.6 (no result: DENV2 CPE, E-sel inducer)
CC(=O)NC(Cc1ccccc1)Cc1ccccc1	none
O=C(N[C@@H](Cc1ccccc1)c1nc2ccccc2[nH]1)c1ccc([N+](=O)[O-])cc1	none (no result: C2C12 statin, E-sel inducer)
O=C(CCN1CCCCC1)N[C@H]1CC[C@H](CCNS(=O)(=O)c2ccc(Cl)cc2)O[C@@H]1CO	none
CCn1cc(C(=O)O)c(=O)c2cc(F)c(N3CCN(C)CC3)cc21	DENV2 CPE 28 (no result: E-sel inducer)
CC(C)C#Cc1cnc2c(c1)C(=O)N([C@@H](C)CO)C[C@@H](C)[C@H](CN(C)Cc1ccccc1)O2	none
CN(C)c1ccc2c(c1)[C@H]1C[C@H](CC(=O)NCc3ccncc3)O[C@H](CO)[C@H]1O2	none
C[C@@H]1CN([C@H](C)CO)C(=O)c2cc(C#CCN(C)C)cnc2O[C@H]1CN(C)C(=O)Cc1cccnc1	none
C[C@@]12C(=O)N(c3ccc(F)cc3)C(=O)N1[C@@H]1c3ccccc3OC[C@@H]1[C@H]2c1ccccc1	DENV2 CPE 21.4 (no result: E-sel inducer)
COc1ccc(CN(C)C[C@@H]2Oc3c(NS(C)(=O)=O)cccc3C(=O)N([C@H](C)CO)C[C@H]2C)cc1	none
CNC[C@H]1Oc2c(NS(=O)(=O)c3cccs3)cccc2C(=O)N([C@@H](C)CO)C[C@H]1C	DENV2 CPE 26
CCN1[C@H](C(=O)N(C)C)[C@@H](CO)[C@@H]2Cn3c(ccc(-c4ccccc4OC)c3=O)[C@@H]21	none
CO[C@@H]1CN(C)C(=O)c2cc(NC(=O)C3CC3)ccc2OC[C@@H](C)N(C(C)=O)C[C@@H]1C	none
COc1ccc(NC(=O)C2C(c3ccc4c(c3)OCO4)=Nc3ccccc3N2C(C)=O)cc1 (centres undefined)	DENV2 CPE 27 (no result: C2C12 statin)
C[C@H](CO)N1C[C@H](C)[C@@H](CN(C)C(=O)Nc2ccc(C(F)(F)F)cc2)OCCCC[C@H](C)Oc2ccc(NC(=O)Nc3ccc(C(F)(F)F)cc3)cc2C1=O	DENV2 CPE inconclusive (no result: C2C12 statin)
Cc1noc(C)c1NC(=O)Nc1ccc2c(c1)C(=O)N([C@@H](C)CO)C[C@H](C)[C@@H](CN(C)S(=O)(=O)c1ccc(F)cc1)O2	DENV2 CPE inconclusive
O=C(OCc1cn([C@@H]2CN(C(=O)C3CCCCC3)[C@@H](c3ccccc3)C[C@H]2O)nn1)c1ccccc1	none
Cc1noc(C)c1NC(=O)N1C[C@H](O)COC[C@@H]2O[C@@H](CC(=O)NCC3CCCCC3)CC[C@H]21	DENV2 CPE inconclusive
COc1ccc(/C(O)=C2/C(=O)C(=O)N(CCN(C)C)C2c2ccccn2)cc1OC (centres undefined)	C2C12 statin 118 (no result: DENV2 CPE, E-sel inducer)
CS(=O)(=O)c1ccccc1-c1csc(N2CCC(C(N)=O)CC2)n1	E-sel inducer 41 (no result: DENV2 CPE, C2C12 statin)
O=C(O)/C=C/C(=O)c1ccc2c(c1)CCc1ccccc1-2	DENV2 CPE 29
CN(C)CC(=O)N[C@@H]1CC[C@@H](CCNC(=O)C2CCCC2)O[C@H]1CO	none
COc1ccc(CN(C)C[C@@H]2OCCCC[C@@H](C)Oc3ccc(NC(=O)c4ccncc4)cc3C(=O)N([C@H](C)CO)C[C@H]2C)cc1	none (no result: C2C12 statin)
CN(C)CC(=O)Nc1ccc2c(c1)[C@H]1C[C@@H](CC(=O)NCc3ccccc3)O[C@H](CO)[C@H]1O2	DENV2 CPE 21
C[C@H](NC(=O)C[C@H]1C=C[C@@H](NC(=O)Nc2ccc3c(c2)OCO3)[C@@H](CO)O1)c1ccccc1	none (no result: C2C12 statin)
O=C1C=C(c2cc(F)ccc2F)C[C@@H](c2ccc(Cl)cc2)C1	none
CO[C@H]1CN(C)C(=O)c2cc(NC(=O)c3cc(C)on3)ccc2OC[C@H](C)N(C)C[C@H]1C	none
CCCNC(=O)Nc1ccc2c(c1)C(=O)N(C)C[C@@H](OC)[C@H](C)CN(Cc1cncnc1)[C@@H](C)CO2	none (no result: DENV2 CPE)
COc1ccccc1NC(=O)N1CC(=O)N2[C@H](C1)[C@@H](c1ccc(C#Cc3ccc(F)cc3)cc1)[C@@H]2CO	DENV2 CPE 69 (no result: C2C12 statin)
C[C@@H]1CN([C@@H](C)CO)C(=O)Cc2cc(NC(=O)Cc3cn(C)c4ccccc34)ccc2O[C@H]1CN(C)Cc1ccc2c(c1)OCO2	none (no result: E-sel inducer)
C=CCn1c(SCC(=O)Nc2ccc(N(C)C)cc2)nnc1-c1cccc(C)c1	C2C12 statin 84 (no result: DENV2 CPE, E-sel inducer)
COCC(=O)N1C[C@H]2[C@@H](c3ccccc31)[C@@H](CO)N2C(=O)C1CC1	none
COc1ccc(S(=O)(=O)Nc2ccc3c(c2)C(=O)N([C@@H](C)CO)C[C@@H](C)[C@@H](CN(C)C(=O)CCCN(C)C)OCCCC[C@@H](C)O3)cc1	none
O=C(NC[C@H]1N[C@H](CO)[C@@H]1c1ccc(C2=CCCC2)cc1)C1CCCC1	none (no result: C2C12 statin)
CC(C)NC(=O)Nc1ccc2c(c1)C(=O)N([C@@H](C)CO)C[C@@H](C)[C@@H](CN(C)C(=O)Nc1ccccc1)O2	none
Cc1ccc(S(=O)(=O)Nc2cccc3c2O[C@H](CN(C)Cc2ccncc2)[C@@H](C)CN([C@H](C)CO)C3=O)cc1	none
C[C@@H]1CN([C@H](C)CO)C(=O)Cc2cc(NC(=O)Cc3cn(C)c4ccccc34)ccc2O[C@@H]1CN(C)Cc1ccc(Cl)c(Cl)c1	C2C12 statin 69.0
C[C@@H]1CN([C@H](C)CO)C(=O)Cc2cc(NC(=O)Cc3cn(C)c4ccccc34)ccc2O[C@H]1CN(C)S(=O)(=O)c1ccc(F)cc1	none
COCCNC(=O)[C@@H]1[C@@H](CO)[C@@H]2Cn3c(ccc(-c4ccccc4F)c3=O)[C@H]1N2S(C)(=O)=O	DENV2 CPE inconclusive
C[C@H](CO)N1C[C@H](C)[C@H](CN(C)S(C)(=O)=O)Oc2c(NS(C)(=O)=O)cccc2C1=O	E-sel inducer 64.0 (no result: C2C12 statin)
COc1cccc(CNC(=O)[C@@H]2[C@@H](CO)[C@@H]3Cn4c(cccc4=O)[C@H]2N3C(=O)C2CC2)c1	none
C[C@@H]1CN([C@H](C)CO)C(=O)c2cccc(NC(=O)NC3CCCCC3)c2O[C@@H]1CN(C)CC1CC1	none
OCc1ccc(-c2nn(Cc3ccccc3)c3ccccc23)o1	E-sel inducer 117
CCOC(=O)CN1CC23C=CC(O2)C(C(=O)NC2CCCCC2)C3C1=O (centres undefined)	C2C12 statin 107.5 (no result: DENV2 CPE, E-sel inducer)
C[C@@H]1CN([C@@H](C)CO)C(=O)c2cc(NS(=O)(=O)c3cccs3)ccc2O[C@@H]1CN(C)S(C)(=O)=O	E-sel inducer 153.9
COc1ccc(S(=O)(=O)Nc2cccc3c2O[C@H](CN(C)S(=O)(=O)c2ccc(C)cc2)[C@@H](C)CN([C@H](C)CO)C3=O)cc1	none
C[C@@H]1CN([C@H](C)CO)S(=O)(=O)c2ccc(-c3ccccc3F)cc2O[C@H]1CN(C)C(=O)C1CC1	none
COCC(=O)Nc1ccc2c(c1)[C@@H]1C[C@@H](CC(=O)NCc3ccc(OC)cc3)O[C@H](CO)[C@@H]1O2	none
